In general, Kd refers to the free concentration of one partner at which half of the binding sites on the other are occupied at equilibrium, for simple one-to-one binding. Lower therefore signals higher affinity.

Here are results for 11 molecules from article PMC6981294 (Molecular cell, 2019).

The labels stand for the following.
B2: EVH1 domain of PPP4R3A (amino acids 2-117) (domain or fragment, human, UniProt Q6IN85 2-117, looked up)
chain: TDTRRRVKVYTLNEDRQWDDRGTGHVSSGYVERLKGMSLLVRAESDGSLLLESKINPNTAYQKQQDTLIVWSEAENYDLALSFQEKAGCDEIWEKICQVQGKDPSVDITQDLVDES

One assay deals with T1, PPP4R3A EVH1 domain (Homo sapiens, UniProt Q6IN85).
T1 sequence (Q6IN85 2-117): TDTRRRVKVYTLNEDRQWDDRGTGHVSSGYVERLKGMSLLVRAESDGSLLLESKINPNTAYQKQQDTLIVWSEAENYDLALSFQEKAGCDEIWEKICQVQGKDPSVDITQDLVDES
As to the kind of experiment: ITC of peptides with the EVH1 domain from PPP4R3A. Type of assay: binding. In short, it runs like this:
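Peptide in syringe, titrated at 25 °C into cell holding EVH1 domain: one 0.4 μl injection, then 19 × 2 μl at 150 s spacing, stirring 750 rpm. Peptide-into-buffer controls run. Heats normalised per mole injectant, fitted to single-site model.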

The target of assay [1] is B2. As to the kind of experiment: ITC.
Assay [2] deals with T2, CDC25A full length, recombinant (human, UniProt P30304 1-524).
T2 sequence (looked up): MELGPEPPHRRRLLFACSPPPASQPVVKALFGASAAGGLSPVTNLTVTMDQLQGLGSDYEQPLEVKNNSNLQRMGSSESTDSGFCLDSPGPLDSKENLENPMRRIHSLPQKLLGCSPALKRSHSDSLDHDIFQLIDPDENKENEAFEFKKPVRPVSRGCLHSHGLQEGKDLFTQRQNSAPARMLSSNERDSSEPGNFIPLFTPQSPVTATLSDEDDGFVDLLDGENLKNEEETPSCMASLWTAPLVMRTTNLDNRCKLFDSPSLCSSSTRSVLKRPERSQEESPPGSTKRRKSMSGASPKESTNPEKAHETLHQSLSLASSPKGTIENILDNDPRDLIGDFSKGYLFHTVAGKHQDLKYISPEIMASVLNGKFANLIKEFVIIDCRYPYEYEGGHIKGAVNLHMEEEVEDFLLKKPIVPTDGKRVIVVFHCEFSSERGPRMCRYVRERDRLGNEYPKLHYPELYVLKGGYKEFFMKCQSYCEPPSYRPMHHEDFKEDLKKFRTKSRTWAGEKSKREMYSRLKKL
As to the kind of experiment: ITC. For orientation: ITC needs no label: the signal is the heat of the interaction.

The target of the next assay is T3, GST-WAPL 375-625 (human, UniProt Q7Z5K2 375-625).
T3 sequence (looked up): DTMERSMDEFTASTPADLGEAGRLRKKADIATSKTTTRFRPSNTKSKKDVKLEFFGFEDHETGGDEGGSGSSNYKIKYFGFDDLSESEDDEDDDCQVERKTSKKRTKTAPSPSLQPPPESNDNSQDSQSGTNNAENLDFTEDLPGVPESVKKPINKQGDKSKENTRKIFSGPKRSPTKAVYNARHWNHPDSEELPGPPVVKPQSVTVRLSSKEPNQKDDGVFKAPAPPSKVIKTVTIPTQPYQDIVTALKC
The experiment in a line: ITC.

Ends that are not written are not given here.

In turn, DPDTEAMPPPPPKRPHPL [MCE1-L(-1)A] gave a Kd on PPP4R3A EVH1 domain of 3.78 µM. The same measure, in the same setting: the same measure for DPDTELAPPPPPKRPHPL [MCE1-M1A]: 85.6 µM; for DPDTELMPAPPPKRPHPL [MCE1-P3A]: 7.58 µM; for DPDTELMPPAPPKRPHPL [MCE1-P4A]: 119 µM. On the same count and under the same terms, the same measure for DPDTELMPPPAPKRPHPL [MCE1-P5A]: 1.49 µM. On the same count and under the same terms, the same measure for DPDTELMPPPPAKRPHPL [MCE1-P6A]: 1.4 µM.

B1: MCE1 peptide MCE1-P2A (peptide)
chain: DPDTELMAPPPPKRPHPL
Molecule B1 gave a Kd in assay [1] of 7.93 µM.

Consider B2, for which the binding result (in assay [2]; in the assay with GST-WAPL 375-625) was “binds” in each case.

B3: model peptide P1: Ala (peptide)
chain: PFTAKVPAPPPS
Consider B3, for which, in assay [1], the Kd turned out to be 53 µM.

B4: model peptide P4: Ala (peptide)
chain: PFTFKVAAPPPS
In assay [1], B4 showed a Kd of 53 µM.

B5: MCE1 MxPP motif peptide (peptide)
peptide: DPDTELMPPPPPKRPHPL
In assay [1], B5 displayed a Kd of 0.98 µM.
